Reference: ChEMBL document CHEMBL3785069, “Tumour-specific cytotoxicity and structure-activity relationships of novel 1-[3-(2-methoxyethylthio)propionyl]-3,5-bis(benzylidene)-4-piperidones” (Bioorg Med Chem, 2016)
Calls of active or inactive are those of the source. The calls are words filed in the database; no cut-off is given here.

Legend:
HSC-4 = assay: Selectivity index, ratio of average CC50 for human HGF and HPLF cells to CC50 for human HSC4 cells; conditions: pooled result: one value given for 2 cell lines, strains, targets or settings
HSC-3 = assay: Selectivity index, ratio of average CC50 for human HGF and HPLF cells to CC50 for human HSC3 cells; conditions: pooled result: one value given for 2 cell lines, strains, targets or settings
[1] = Cytotoxicity against human HSC2 cells after 48 hrs by MTT assay; format: functional; conditions: HSC-2, 48 h
Method in brief: (§1)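 Oral carcinoma (HSC-2, HSC-3, HSC-4) and nonmalignant HGF and HPLF cells incubated with graded compound concentrations at 37 °C for 48 h in DMEM plus 10% heat-inactivated FBS. Viability read by MTT. CC50 from duplicate runs, differing by under 10% at each concentration.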

HSC-2 [2] = assay: Selectivity index, ratio of average CC50 for human HGF and HPLF cells to CC50 for human HSC2 cells; conditions: pooled result: one value given for 2 cell lines, strains, targets or settings
L1210 = assay: Cytotoxicity against mouse L1210 cells after 48 hrs by MTT assay; format: functional, cell-based; conditions: L1210, 48 h
Method in brief: (§2)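 Leukemic cells exposed to a concentration series of each compound in RPMI 1640 medium at 37 °C, 72 h for Molt4/C8 and CEM, 48 h for L1210.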

[3] = Cytotoxicity against human HPLF cells after 48 hrs by MTT assay; format: cell-based
Method in brief: as §1

[4] = Cytotoxicity against human HGF cells after 48 hrs by MTT assay; format: cell-based
Method in brief: as §1

[5] = Cytotoxicity against human HSC3 cells after 48 hrs by MTT assay; format: functional; conditions: HSC-3, 48 h
Method in brief: as §1

[6] = Cytotoxicity against human HSC4 cells after 48 hrs by MTT assay; format: functional; conditions: HSC-4, 48 h
Method in brief: as §1

[7] = Cytotoxicity against human Molt4/C8 cells after 72 hrs by MTT assay; format: functional, cell-based; conditions: MOLT-4, 72 h
Method in brief: as §2

CCRF-CEM = assay: Cytotoxicity against human CEM cells after 72 hrs by MTT assay; format: functional, cell-based
Method in brief: as §2

HSC-2 [8] = assay: Induction of apoptosis in human HSC2 cells assessed as PARP1 cleavage at 0.4 uM after 24 hrs by SDS-PAGE method; format: functional, cell-based
Method in brief: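 HSC-2 cells grown in 6-well plates for 24 h, then exposed to 0.1, 0.2, 0.3 and 0.4 µM for 24 h. Cells scraped into lysis buffer and run on 8% SDS-PAGE, then transferred to PVDF. Cleaved PARP (Asp214) detected with a human-specific antibody on X-ray film.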

Which results are given for COCCSCCC(=O)N1C/C(=C\c2ccccc2)C(=O)/C(=C/c2ccccc2)C1?
Selectivity Index (HSC-4): 7.07; Selectivity Index (HSC-3): 5.87; CC50 [1]: 1300 nM; Selectivity Index (HSC-2 [2]): 6.64; IC50 (L1210): 3000 nM; CC50 at 48 h [3]: 7580 nM; CC50 at 48 h [4]: 9670 nM; CC50 [5]: 1470 nM; CC50 [6]: 1220 nM; IC50 [7]: 1340 nM; IC50 (CCRF-CEM): 1230 nM

For COCCS(=O)(=O)CCC(=O)N1C/C(=C\c2ccc(F)cc2)C(=O)/C(=C/c2ccc(F)cc2)C1, which IC50 (L1210) is on record?
Its IC50 is 2450 nM.

And the IC50 [7]?
Its IC50 is 1120 nM.

And the IC50 (CCRF-CEM)?
Its IC50 is 610 nM.

Which “Selectivity Index” value (HSC-4) does the source give for COCCSCCC(=O)N1C/C(=C\c2ccc(OC)c(OC)c2)C(=O)/C(=C/c2ccc(OC)c(OC)c2)C1 here?
The value was 10.4.

And the “Selectivity Index” value (HSC-3)?
The value was 7.34.

What about the CC50 [1] of the same compound?
Its CC50 is 400 nM.

What about the “Selectivity Index” value (HSC-2 [2]) of the same compound?
Its value is 22.4.

And the IC50 (L1210)?
The IC50 was 1570 nM.

What about the Activity (HSC-2 [8]) of the same compound?
Its Activity is “Active”.

What about the CC50 at 48 h [3] of the same compound?
Its CC50 at 48 h is 8070 nM.

What about the CC50 at 48 h [4] of the same compound?
Its CC50 at 48 h is 9830 nM.

What about the CC50 [5] of the same compound?
Its CC50 is 1220 nM.

What about the CC50 [6] of the same compound?
Its CC50 is 860 nM.

What about the IC50 [7] of the same compound?
Its IC50 is 1810 nM.

And the IC50 (CCRF-CEM)?
The IC50 was 1840 nM.

Which “Selectivity Index” value (HSC-4) does the source give for COCCSCCC(=O)N1C/C(=C\c2ccc(F)cc2)C(=O)/C(=C/c2ccc(F)cc2)C1 here?
The value was 9.16.

What about the “Selectivity Index” value (HSC-3) of the same compound?
The value was 4.31.

And the CC50 [1]?
The CC50 was 760 nM.

What about the “Selectivity Index” value (HSC-2 [2]) of the same compound?
Its value is 6.75.

And the IC50 (L1210)?
Its IC50 is 5850 nM.

What about the CC50 at 48 h [3] of the same compound?
Its CC50 at 48 h is 4990 nM.

What about the CC50 at 48 h [4] of the same compound?
The CC50 at 48 h was 5270 nM.

And the CC50 [5]?
Its CC50 is 1190 nM.

And the CC50 [6]?
Its CC50 is 560 nM.

What about the IC50 [7] of the same compound?
The IC50 was 1720 nM.

What about the IC50 (CCRF-CEM) of the same compound?
Its IC50 is 1600 nM.

Which “Selectivity Index” value (HSC-4) does the source give for COCCSCCC(=O)N1C/C(=C\c2ccc(C)cc2)C(=O)/C(=C/c2ccc(C)cc2)C1 here?
The value was 8.12.

What about the “Selectivity Index” value (HSC-3) of the same compound?
Its value is 5.73.

And the CC50 [1]?
Its CC50 is 1450 nM.

What about the “Selectivity Index” value (HSC-2 [2]) of the same compound?
The value was 6.72.

And the IC50 (L1210)?
Its IC50 is 4900 nM.

What about the CC50 at 48 h [3] of the same compound?
The CC50 at 48 h was 9170 nM.

And the CC50 at 48 h [4]?
The CC50 at 48 h was 10300 nM.

And the CC50 [5]?
Its CC50 is 1700 nM.

And the CC50 [6]?
The CC50 was 1200 nM.

What about the IC50 [7] of the same compound?
The IC50 was 2660 nM.

What about the IC50 (CCRF-CEM) of the same compound?
The IC50 was 1950 nM.

Which “Selectivity Index” value (HSC-4) does the source give for COCCSCCC(=O)N1C/C(=C\c2ccc(OC)cc2)C(=O)/C(=C/c2ccc(OC)cc2)C1 here?
Its value is 10.1.

And the “Selectivity Index” value (HSC-3)?
Its value is 7.23.

What about the CC50 [1] of the same compound?
Its CC50 is 1970 nM.

What about the “Selectivity Index” value (HSC-2 [2]) of the same compound?
Its value is 8.33.

What about the IC50 (L1210) of the same compound?
Its IC50 is 13200 nM.

And the CC50 at 48 h [3]?
Its CC50 at 48 h is 15500 nM.

And the CC50 at 48 h [4]?
Its CC50 at 48 h is 17200 nM.

What about the CC50 [5] of the same compound?
The CC50 was 2270 nM.

And the CC50 [6]?
The CC50 was 1630 nM.

What about the IC50 [7] of the same compound?
Its IC50 is 7080 nM.

And the IC50 (CCRF-CEM)?
The IC50 was 6310 nM.

For COCCSCCC(=O)N1C/C(=C\c2ccc(Cl)cc2)C(=O)/C(=C/c2ccc(Cl)cc2)C1, which “Selectivity Index” value (HSC-4) is on record?
The value was 6.93.

And the “Selectivity Index” value (HSC-3)?
The value was 5.45.

And the CC50 [1]?
The CC50 was 1090 nM.

What about the “Selectivity Index” value (HSC-2 [2]) of the same compound?
The value was 5.15.

And the IC50 (L1210)?
The IC50 was 3440 nM.

What about the CC50 at 48 h [3] of the same compound?
The CC50 at 48 h was 5970 nM.

What about the CC50 at 48 h [4] of the same compound?
The CC50 at 48 h was 5240 nM.

What about the CC50 [5] of the same compound?
Its CC50 is 1030 nM.

And the CC50 [6]?
The CC50 was 810 nM.

And the IC50 [7]?
Its IC50 is 1730 nM.

What about the IC50 (CCRF-CEM) of the same compound?
The IC50 was 1240 nM.
